Test results as given in ChEMBL document CHEMBL2380254, “Optimization of tocotrienols as antiproliferative and antimigratory leads” (Eur J Med Chem, 2013).

Tests used:
Type in all cases: functional
[1] = system: SK-OV-3; test: Growth inhibition of human SKOV3 cells assessed as cell growth at 10 uM after 48 hrs by sulforhodamine B assay; settings: SK-OV-3, 48 h, read-out: Activity
Outline: (§1)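 Single-dose NCI-60 test at 10 µM. Cells were grown in RPMI 1640 with 5% FBS and 2 mM L-glutamine, preincubated 24 h, with T0 plates TCA-fixed. Exposure was 48 h at 37 °C, 5% CO2. Cells were fixed with cold TCA (final 10%, 4 °C, 60 min), stained with SRB and read at 515 nm. Percent growth was taken relative to T0 and untreated control; negative values denote cell kill.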

[2] = system: UACC-257; test: Growth inhibition of human UACC257 cells assessed as cell growth at 10 uM after 48 hrs by sulforhodamine B assay; settings: UACC-257, 48 h, read-out: Activity; outline: as §1
[3] = system: SNB-19; test: Growth inhibition of human SNB19 cells assessed as cell growth at 10 uM after 48 hrs by sulforhodamine B assay; settings: SNB-19, 48 h, read-out: Activity; outline: as §1
[4] = system: SW-620; test: Growth inhibition of human SW620 cells assessed as cell growth at 10 uM after 48 hrs by sulforhodamine B assay; settings: SW-620, 48 h, read-out: Activity; outline: as §1
[5] = system: HCT-15; test: Growth inhibition of human HCT15 cells assessed as cell growth at 10 uM after 48 hrs by sulforhodamine B assay; settings: HCT-15, 48 h, read-out: Activity
Outline: (§2)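 NCI-60 single-dose screen at 10 µM: cells in RPMI 1640 with 5% FBS, preincubated 24 h, then exposed 48 h at 37 °C. TCA fixation (16% final for suspension cells), SRB staining, absorbance 515 nm. Percent growth relative to time-zero and untreated control plates; negative values indicate cell kill.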

[6] = Growth inhibition of human HCC2998 cells assessed as cell growth at 10 uM after 48 hrs by sulforhodamine B assay; settings: HCC 2998, 48 h, read-out: Activity; outline: as §2
[7] = system: NCI-H226; test: Growth inhibition of human NCI-H226 cells assessed as cell growth at 10 uM after 48 hrs by sulforhodamine B assay; settings: NCI-H226, 48 h, read-out: Activity
Outline: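 Single-dose NCI-60 screen: adherent cells in RPMI 1640 with 5% FBS were exposed to 10 µM for 48 h at 37 °C after a 24 h preincubation. They were fixed in situ with cold TCA (10% final), stained with 0.4% SRB in 1% acetic acid, solubilized in 10 mM Tris base, and read at 515 nm. Percent growth was taken relative to time-zero and control plates.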

[8] = system: A549; test: Growth inhibition of human A549/ATCC cells assessed as cell growth at 10 uM after 48 hrs by sulforhodamine B assay; settings: A549, 48 h, read-out: Activity; outline: as §2
[9] = system: SR; test: Growth inhibition of human SR cells assessed as cell growth at 10 uM after 48 hrs by sulforhodamine B assay; settings: read-out: Activity
Outline: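 Suspension line in RPMI 1640 with 5% FBS, single 10 µM dose for 48 h. Settled cells were fixed with TCA (final 16%), then SRB-stained and read at 515 nm. Percent growth was taken versus T0 and control; negative values denote cytotoxicity.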

[10] = system: RPMI-8226; test: Growth inhibition of human RPMI8226 cells assessed as cell growth at 10 uM after 48 hrs by sulforhodamine B assay; settings: RPMI-8226, 48 h, read-out: Activity
Outline: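 Single 10 µM dose applied to suspension cells in RPMI 1640 with 5% FBS and 2 mM L-glutamine for 48 h at 37 °C. Settled cells were fixed with 80% TCA (16% final), stained with SRB, and read at 515 nm. Percent growth was calculated against time-zero and untreated control optical densities.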

[11] = system: BT-549; test: Growth inhibition of human BT549 cells after 48 hrs by sulforhodamine B assay; settings: BT-549, 48 h
Outline: (§3)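 NCI-60 screen: cells in RPMI 1640 with 5% FBS and 2 mM glutamine, 5000–40,000 cells/well, preincubated 24 h. Five concentrations (10-fold dilutions; 100 to 0.001 µM) applied for 48 h at 37 °C. TCA fixation, SRB stain, absorbance at 515 nm. Time-zero plates included; GI50 where 100×(T−T0)/(C−T0)=50.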

[12] = system: DU-145; test: Growth inhibition of human DU145 cells after 48 hrs by sulforhodamine B assay; settings: DU-145, 48 h; outline: as §3
[13] = system: PC-3; test: Growth inhibition of human PC3 cells after 48 hrs by sulforhodamine B assay; settings: PC-3, 48 h
Outline: (§4)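 NCI-60 panel cells grown in RPMI 1640 with 5% FBS and 2 mM L-glutamine, seeded at 5000–40,000 cells/well and preincubated 24 h. Five 10-fold dilutions (0.001–100 µM) from DMSO stocks were added for 48 h at 37 °C. Adherent cells were fixed with cold TCA (10% final) for 60 min at 4 °C, stained with 0.4% SRB, and read at 515 nm. GI50 was set where 100×(T−T0)/(C−T0)=50.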

[14] = system: RXF 393; test: Growth inhibition of human RXF393 cells after 48 hrs by sulforhodamine B assay; settings: RXF 393, 48 h; outline: as §4
[15] = system: UACC-257; test: Growth inhibition of human UACC257 cells after 48 hrs by sulforhodamine B assay; settings: UACC-257, 48 h
Outline: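 NCI-60 five-dose screen. Cells were grown in RPMI 1640 with 5% FBS and 2 mM L-glutamine, plated at 5000–40,000 cells/well and incubated 24 h before dosing, with T0 plates TCA-fixed. DMSO stocks were diluted to doses of […] and exposed 48 h at 37 °C, 5% CO2. Cells were fixed with cold TCA (final 10%, 60 min, 4 °C), stained with 0.4% SRB in 1% acetic acid for 10 min, solubilized in 10 mM trizma base and read at 515 nm. GI50 is where 100×(T−T0)/(C−T0)=50.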

[16] = system: SK-MEL-2; test: Growth inhibition of human SK-MEL-2 cells after 48 hrs by sulforhodamine B assay; settings: SK-MEL-2, 48 h; outline: as §4
[17] = system: LOX IMVI; test: Growth inhibition of human LOXIMVI cells after 48 hrs by sulforhodamine B assay; outline: as §3
[18] = system: KM12; test: Growth inhibition of human KM12 cells after 48 hrs by sulforhodamine B assay; settings: KM12, 48 h; outline: as §3
[19] = system: HT-29; test: Growth inhibition of human HT-29 cells after 48 hrs by sulforhodamine B assay; settings: HT-29, 48 h; outline: as §3
[20] = system: HCT-116; test: Growth inhibition of human HCT116 cells after 48 hrs by sulforhodamine B assay; settings: HCT-116, 48 h; outline: as §3
[21] = system: NCI-H226; test: Growth inhibition of human NCI-H226 cells after 48 hrs by sulforhodamine B assay; settings: NCI-H226, 48 h; outline: as §4
[22] = system: HOP-62; test: Growth inhibition of human HOP62 cells after 48 hrs by sulforhodamine B assay; settings: HOP-62, 48 h; outline: as §3
[23] = system: A549; test: Growth inhibition of human A549/ATCC cells after 48 hrs by sulforhodamine B assay; settings: A549, 48 h; outline: as §3
[24] = system: CCRF-CEM; test: Growth inhibition of human CCRF-CEM cells after 48 hrs by sulforhodamine B assay; outline: as §3

Row | Compound | growth at 10 µM [1] [%] | growth at 10 µM [2] [%] | growth at 10 µM [3] [%] | growth at 10 µM [4] [%] | growth at 10 µM [5] [%] | growth at 10 µM [6] [%] | growth at 10 µM [7] [%] | growth at 10 µM [8] [%] | growth at 10 µM [9] [%] | growth at 10 µM [10] [%] | also measured
1 | CC(C)=CCC/C(C)=C/CC/C(C)=C/CC[C@]1(C)CCc2c3c(c(C)c(C)c2O1)OCN(CCc1ccc(O)cc1)C3 | 105 | 93.6 | 94.1 | 48.4 | 102 | 23.3 | 111 | 92.8 | 16.3 |  | 
2 | CC(C)=CCC/C(C)=C/CC/C(C)=C/CC[C@]1(C)CCc2c3c(c(C)c(C)c2O1)OCN(CCCCCCCCCCCCO)C3 |  | 104 | 104 | 109 | 100 | 102 | 93.3 | 86.5 | 67.2 | 87 | 
3 | CC(C)=CCC/C(C)=C/CC/C(C)=C/CC[C@]1(C)CCc2c3c(c(C)c(C)c2O1)OCN(CCCCO)C3 | 76.9 | 112 | 71.3 | -16.1 |  | -61.8 | 100 | 70 | -11.1 | 91.9 | GI50 [11]: > 10 µM; GI50 [12]: 6.55 µM; GI50 [13]: 8.37 µM; GI50 [14]: 5.63 µM; GI50 [15]: 1.73 µM; GI50 [16]: > 10 µM; GI50 [17]: 2.22 µM; GI50 [18]: 1.94 µM; GI50 [19]: 2.87 µM; GI50 [20]: 2 µM; GI50 [21]: > 10 µM; GI50 [22]: 5.95 µM; GI50 [23]: 3.3 µM; GI50 [24]: 3.45 µM
4 | COc1ccc(CCN2COc3c(C)c(C)c4c(c3C2)CC[C@@](C)(CC/C=C(\C)CC/C=C(\C)CCC=C(C)C)O4)cc1OC | 95.3 | 105 | 104 | 101 | 102 | 70.5 | 97 | 98.9 | 54.6 | 64.6 | 
5 | CC(C)=CCC/C(C)=C/CC/C(C)=C/CC[C@]1(C)CCc2c3c(cc(C)c2O1)OCN(CCCCCCCCCCO)C3 |  | 81.4 | 98.9 | 104 | 96.9 | 98.5 | 89.8 | 59.9 | 3.3 | 63.2 | 
6 | CC(C)=CCC/C(C)=C/CC/C(C)=C/CC[C@]1(C)CCc2c3c(c(C)c(C)c2O1)OCN(CCCCCCCCCCO)C3 |  | 102 | 95.7 | 105 | 91.1 | 97.9 | 92.6 | 74.9 | 51.9 | 78.8 | 
